Data reported in ChEMBL document CHEMBL1148551, “Synthesis and biological evaluation of novel heterocyclic quinones as inhibitors of the dual specificity protein phosphatase CDC25C” (Bioorg Med Chem Lett, 2006).

Target: T1, M-phase inducer phosphatase 3 (Homo sapiens, UniProt P30307)
T1 sequence (P30307 whole entry): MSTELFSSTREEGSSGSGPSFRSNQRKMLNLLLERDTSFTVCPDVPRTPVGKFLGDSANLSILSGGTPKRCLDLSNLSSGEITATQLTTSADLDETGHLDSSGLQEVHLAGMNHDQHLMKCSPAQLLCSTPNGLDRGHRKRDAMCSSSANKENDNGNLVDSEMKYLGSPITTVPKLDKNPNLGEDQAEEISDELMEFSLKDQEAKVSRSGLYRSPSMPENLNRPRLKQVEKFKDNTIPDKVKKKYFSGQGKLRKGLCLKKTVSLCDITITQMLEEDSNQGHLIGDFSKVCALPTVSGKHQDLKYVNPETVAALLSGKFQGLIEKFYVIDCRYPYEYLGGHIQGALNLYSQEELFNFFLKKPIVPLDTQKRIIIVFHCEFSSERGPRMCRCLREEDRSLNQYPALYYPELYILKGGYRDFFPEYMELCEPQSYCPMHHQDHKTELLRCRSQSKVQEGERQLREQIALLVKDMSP
Test: Inhibitory activity against recombinant CDC25C
In short: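 Recombinant maltose binding protein (MBP)-CDC25C fusion enzyme, with 3-O-methylfluorescein phosphate (OMFP) as substrate. IC50 given as mean ± SEM from at least two, usually three, independent experiments.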

Question: With CCc1nc2c(o1)C(O)=C/C(=N\CCN(C)C)C2=O as the molecule, how does the IC50 read?
Answer: 130 nM

Question: For CN(C)CC/N=C1\C=C(O)c2oc(-c3ccccc3)nc2C1=O, which IC50 is on record?
Answer: 230 nM

Question: With CN(C)CC/N=C1\C=C(O)c2cn(C)cc2C1=O as the molecule, how does the IC50 read?
Answer: 81000 nM

Question: With CN(C)CC/N=C1\C=C(O)c2[nH]c(-c3ccccc3)nc2C1=O as the molecule, how does the IC50 read?
Answer: 17000 nM

Question: How did the IC50 turn out when CN(C)CC/N=C1\C=C(O)c2nc(-c3ccccc3)oc2C1=O was run?
Answer: 230 nM

Question: With CN(C)CC/N=C1\C=C(O)c2nn(-c3ccccc3)cc2C1=O as the molecule, how does the IC50 read?
Answer: 12000 nM

Question: Cc1nc2c(s1)C(O)=C/C(=N\CCN(C)C)C2=O was tested. Which IC50 did it give?
Answer: 150 nM

Question: How did the IC50 turn out when CN(C)CC/N=C1\C=C(O)c2cn(-c3ccccc3)nc2C1=O was run?
Answer: 12000 nM

Question: CCc1nc2c(o1)C(=O)C(NCCN(C)C)=CC2=O was tested. Which IC50 did it give?
Answer: 130 nM

Question: How did the IC50 turn out when CCc1nc2c([nH]1)C(=O)/C(=N/CCN(C)C)C=C2O was run?
Answer: 12000 nM

Test system: MIA PaCa-2
Test: Antiproliferative activity against human pancreatic carcinoma Mia PaCa2 cell line by colorimetric assay
Assay type: functional, cell-based
In short: (§1)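 WST1 tetrazolium salt cleavage by mitochondrial dehydrogenases in viable cells, colorimetric read-out. IC50 given as mean ± SEM from at least two experiments, with four or eight determinations per tested concentration.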

Question: Which IC50 does the source give for CCc1nc2c(o1)C(O)=C/C(=N\CCN(C)C)C2=O here?
Answer: 440 nM

Question: For CN(C)CC/N=C1\C=C(O)c2oc(-c3ccccc3)nc2C1=O, which IC50 is on record?
Answer: 150 nM

Question: For CN(C)CC/N=C1\C=C(O)c2[nH]c(-c3ccccc3)nc2C1=O, which IC50 is on record?
Answer: 12000 nM

Question: CN(C)CC/N=C1\C=C(O)c2nc(-c3ccccc3)oc2C1=O was tested. Which IC50 did it give?
Answer: 150 nM

Question: Which IC50 does the source give for O=C1C(Cl)=C(NCCN2CCOCC2)C(=O)c2ncccc21 here?
Answer: 2500 nM

Question: How did the IC50 turn out when Cc1nc2c(s1)C(O)=C/C(=N\CCN(C)C)C2=O was run?
Answer: 180 nM

Question: How did the IC50 turn out when CCc1nc2c(o1)C(=O)C(NCCN(C)C)=CC2=O was run?
Answer: 440 nM

Question: With CCc1nc2c([nH]1)C(=O)/C(=N/CCN(C)C)C=C2O as the molecule, how does the IC50 read?
Answer: 18000 nM

Question: For CC1=CC(=O)c2ccccc2C1=O [MENADIONE], which IC50 is on record?
Answer: 6200 nM

Test system: DU-145
Test: Antiproliferative activity against human androgen-independent prostate carcinoma DU145 cell line by colorimetric assay
Assay type: functional, cell-based
In short: as §1

Question: For CCc1nc2c(o1)C(O)=C/C(=N\CCN(C)C)C2=O, which IC50 is on record?
Answer: 220 nM

Question: For CN(C)CC/N=C1\C=C(O)c2oc(-c3ccccc3)nc2C1=O, which IC50 is on record?
Answer: 210 nM

Question: For CN(C)CC/N=C1\C=C(O)c2[nH]c(-c3ccccc3)nc2C1=O, which IC50 is on record?
Answer: > 10000 nM

Question: Which IC50 does the source give for CN(C)CC/N=C1\C=C(O)c2nc(-c3ccccc3)oc2C1=O here?
Answer: 210 nM

Question: For O=C1C(Cl)=C(NCCN2CCOCC2)C(=O)c2ncccc21, which IC50 is on record?
Answer: 2300 nM

Question: How did the IC50 turn out when Cc1nc2c(s1)C(O)=C/C(=N\CCN(C)C)C2=O was run?
Answer: 110 nM

Question: CCc1nc2c(o1)C(=O)C(NCCN(C)C)=CC2=O was tested. Which IC50 did it give?
Answer: 220 nM

Question: CCc1nc2c([nH]1)C(=O)/C(=N/CCN(C)C)C=C2O was tested. Which IC50 did it give?
Answer: > 10000 nM

Question: Which IC50 does the source give for CC1=CC(=O)c2ccccc2C1=O [MENADIONE] here?
Answer: 11000 nM
